Reference: article PMC9016318 (Cancer Research and Treatment : Official Journal of Korean …, 2021)
No end group written: not given here.

Legend:
[1] = tested on: Cal27 cells; experiment: CCK-8 cytotoxicity, Cal27 cells; assay type: cell-based, human; settings: CCK-8, 64 μM, 24 hours
Summary of the method: (§1)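 Cells were seeded in 96-well plates and cultured 24 h: Jurkat T at 4,000/well, Cal27 at 2,000/well. Test peptide was added at 1–64 μM for 24 h, then CCK-8 for 2 h, and absorbance was read at 450. Viability % = (sample − no-cell baseline with peptide)/(untreated control − no-cell blank) × 100. Data are mean±standard error of three separate experiments.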

[2] = tested on: ICIK cells; experiment: CCK-8 cytotoxicity, ICIK cells; assay type: cell-based, human; settings: CCK-8, 64 μM, 24 hours
Summary of the method: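 ICIK cells were human blood PBMCs, Ficoll-separated, held overnight at 4°C on anti-CD3 (OKT3, 10 μg/mL) coated dishes, then grown 10 days in RPMI 1640/10% FBS with IFN-γ 2000 U/mL and IL-2 10 ng/mL. They were seeded at 4,000/well and cultured 24 h. Test peptide at 1–64 μM was added for 24 h, then CCK-8 for 2 h, and absorbance read at 450. Viability was blank/baseline-corrected against untreated wells.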

[3] = tested on: Jurkat T cells; experiment: CCK-8 cytotoxicity, Jurkat T cells; assay type: cell-based, human; settings: CCK-8, 64 μM, 24 hours
Summary of the method: as §1

[4] = biological target: human recombinant PD-1 protein (human, UniProt Q15116); experiment: SPR
human recombinant PD-1 protein, sequence (Q15116 25-170): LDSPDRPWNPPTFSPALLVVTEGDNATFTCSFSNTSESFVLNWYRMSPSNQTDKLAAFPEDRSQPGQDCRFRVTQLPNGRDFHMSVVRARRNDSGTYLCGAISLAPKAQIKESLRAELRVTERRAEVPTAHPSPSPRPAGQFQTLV

Molecule	cytotoxicity to stimulated Cal27 cells [1]	cytotoxicity to ICIK cells [2]	cytotoxicity to Jurkat T cells [3]	Kd [4]
SRLKEIANSPTQFWRMVARNTLGNGAKQSLNIEHARL [nABP284]	not directly cytotoxic	not directly cytotoxic	not directly cytotoxic	–
SRLKEIANSPTQFWRMVARNTLGNGAKQSLNIEHARL [nABP284]	–	–	–	11.8 µM
